MrgX1 allo act: positive allosteric modulators of MrgX1, primary screen, HEK293 cells, Fluo-4 calcium flux; FDSS; hits give high values; B-score at 10 µM; 0.63% of 310,000 active; AID 588675, 2011;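 active means plate-corrected calcium response at least 3 library SD above typical, normal starting fluorescence, not activating the receptor alone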;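 further: compound read alongside a low EC10 to EC30 dose of BAM8-22 agonist; peak minus trough fluorescence over baseline measured at the second addition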
Target sequence (Q96LB2 whole entry, looked up): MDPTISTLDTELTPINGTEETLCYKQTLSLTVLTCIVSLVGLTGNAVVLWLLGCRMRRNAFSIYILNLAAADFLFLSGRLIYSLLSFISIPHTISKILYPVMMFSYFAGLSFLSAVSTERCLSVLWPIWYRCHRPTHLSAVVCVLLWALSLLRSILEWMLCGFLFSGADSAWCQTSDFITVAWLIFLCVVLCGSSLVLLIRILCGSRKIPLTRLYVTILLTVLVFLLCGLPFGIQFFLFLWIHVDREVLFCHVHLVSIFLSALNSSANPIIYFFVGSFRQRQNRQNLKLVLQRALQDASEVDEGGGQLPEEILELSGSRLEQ
RGS4 block: RGS4 inhibitors, primary screen, cell-based, HEK293 M3R inducible RGS4, calcium flux | Regulator of G-protein signaling 4 (Homo sapiens), P49798 | Fluo-4 calcium flux; hits give high values; triggered by carbachol at its EC20 | B-score at 10 µM | 0.45% of 310,000 active;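 active means B-score, a plate-corrected calcium signal, over three deviations above library mean, with baseline fluorescence within five deviations of library mean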;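 further: RGS4 expression induced by doxycycline in cells with stable M3 receptor; B-score is computed from the integrated fluorescence ratio over baseline after carbachol; higher B-score means a larger calcium signal and so more RGS4 inhibition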
Target sequence (P49798 whole entry, looked up): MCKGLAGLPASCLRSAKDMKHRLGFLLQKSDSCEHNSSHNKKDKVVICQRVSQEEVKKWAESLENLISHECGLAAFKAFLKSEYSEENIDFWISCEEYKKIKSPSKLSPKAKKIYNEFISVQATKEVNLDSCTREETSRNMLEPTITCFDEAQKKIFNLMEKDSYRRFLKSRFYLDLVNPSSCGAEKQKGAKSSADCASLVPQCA
RGS4 pot: RGS4 potentiators or activators, primary screen, cell-based, HEK293 M3R inducible RGS4, calcium flux. carbachol calcium flux Fluo4; hits give low values. B-score at 10 µM. 0.92% of 310,000 active. AID 463111, 2010;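 active means B-score of the integrated calcium signal more than 4 SD below the library mean, with starting fluorescence not abnormally high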;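 further: negative B-score means reduced calcium response which marks RGS4 activation or potentiation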
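Assay system: HEK293 FlpIn-TREx cells, stable M3R, doxycycline-inducible RGS4 / Probe or stimulus: carbachol, ECmax concentration / Times: overnight RGS4 induction, 30 min dye load 37 °C, 20 min compound RT / Signal: kinetic calcium fluorescence imaging with Fluo4-AM dye, 2 µM / Measure: Agonist-evoked peak-minus-minimum fluorescence over baseline, integrated ratio, B score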
MrgX1 ag: agonists of human MrgX1 receptor, primary screen, HEK293 cells, Fluo-4 calcium flux; Mas-related G-protein coupled receptor member X1 (Homo sapiens), Q96LB2; Fluo-4 calcium fluorescence, agonist mode; hits give high values; B-score at 10 µM; 0.44% of 310,000 active; AID 588627, 2011;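 active means calcium response B-score plate-corrected fluorescence ratio at least 3 library SD, with starting fluorescence B-score inside 5 SD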
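Material: HEK293 cells stably expressing human MrgX1 receptor | Quantity: 15,000 cells per well | Times: Cells plated overnight, dye loaded 0.5 h 37 °C, 0.5 h room temperature | Measured by: Kinetic Fluo-4 NW fluorescence of intracellular calcium | Control set: Positive and negative controls per plate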
MrgX1 antagonist: antagonists of human MrgX1 receptor, primary screen, HEK293 cells, Fluo-4 calcium flux; Mas-related G-protein coupled receptor member X1 (Homo sapiens), Q96LB2; B-score at 10 µM; 1.3% of 310,000 active; BAM8-22 antagonism; hits give low values;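 active means calcium-response B-score plate-corrected more than 3 library SD below zero, starting fluorescence within 5 deviations, no agonist response on first addition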;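 further: peak minus trough fluorescence over baseline after final BAM8-22 challenge near maximal dose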
MrgX1 ag reconf: MrgX1 receptor agonists, duplicate retest, confirmation, HEK293 cells, Fluo-4 calcium flux. Fluo-4 calcium fluorescence, FDSS. AID 602412, 2012. shares compounds with MrgX1 ag. activation, % at 10 µM. 78% of 600 active;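 active means calcium signal rise, corrected for plate position, at least 3 library SD high, with starting brightness within 5 such deviations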
HEK293 Ca flux: nonspecific calcium signal in parental HEK293, confirmation, counter-screen for MrgX1 antagonist project, parental HEK293 cells, Fluo-4 calcium flux. shares compounds with MrgX1 antagonist. Fluo-4 calcium fluorescence, FDSS. fluorescence ratio F(max-min)/F0 at 10 µM. 2% of 4,000 active. AID 624111, 2012;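 active means duplicate-averaged calcium fluorescence ratio at least three times the standard deviation of buffer wells, a nonspecific response in parental cells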
HEK293 Ca counter: calcium response in parental HEK293 cells, primary screen, counter-screen for MrgX1 allosteric activator project, cell-based, Fluo-4 calcium flux, duplicate. Fluo-4 fluorescence ratio; hits give high values. 0.4% of 4,000 active. shares compounds with MrgX1 antagonist. fluorescence ratio F(max-min)/F0 at 10 µM. AID 624114, 2012;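 active means calcium fluorescence ratio, averaged over duplicates, at least 3 SD of the buffer-well ratio, meaning a nonspecific response in receptor-free cells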;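 further: untransfected parental HEK293 lacking MrgX1 used as counterscreen for MrgX1 allosteric activators; fluorescence change taken during the second addition on a kinetic imager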
HEK293 Ca cntr2: calcium response in parental HEK293 cells, primary screen, counter-screen for MrgX1 agonist project, cell-based, Fluo-4 calcium flux, duplicate, agonist mode; Fluo-4 calcium fluorescence (FDSS); hits give high values; 8.7% of 4,000 active; shares compounds with MrgX1 antagonist; fluorescence ratio F(max-min)/F0 at 10 µM;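 active means calcium fluorescence ratio at least three times the spread of buffer wells, meaning a non-specific response in parental cells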
* hit, by the source's call. Sampled rows, rich in hits. Any-hit rate of the full collection: about 3.5%.

For CCC(CC)C1C(C#N)=C(N)Oc2cc(C)oc(=O)c21 (centres undefined) the results were MrgX1 allo act inactive, RGS4 block inactive, RGS4 pot inactive, MrgX1 ag inactive and MrgX1 antagonist inactive.
COc1ccc(OCC(=O)Nc2ccc3c(c2)nc(CCn2ccccc2=O)n3C)cc1 was read as MrgX1 allo act inactive, RGS4 block inactive, RGS4 pot inactive, MrgX1 ag inactive and MrgX1 antagonist inactive.
For Cc1ccc(-c2csc(N/N=C/c3ccco3)n2)cc1 the results were MrgX1 allo act inactive, RGS4 block inactive, RGS4 pot inactive, MrgX1 ag inactive and MrgX1 antagonist inactive.
Screening CCCCC(=O)NC(=S)NNC(=O)c1ccc(OC)cc1 returned MrgX1 allo act inactive, RGS4 block inactive, RGS4 pot inactive, MrgX1 ag 98*, MrgX1 antagonist inactive, MrgX1 ag reconf 578%*, HEK293 Ca flux inactive, HEK293 Ca counter inactive and HEK293 Ca cntr2 97*.
`COc1ccc(Cc2nc3ccc(C(=O)N(C)CCCN4CCOCC4)cc3o2)cc1` gave MrgX1 allo act inactive, RGS4 block inactive, RGS4 pot inactive, MrgX1 ag inactive and MrgX1 antagonist inactive.
Screening O=C(O)C1C(C(=O)Nc2ccc(Cl)cc2)C2C=CC1C21CC1 (centres undefined) returned MrgX1 allo act inactive, RGS4 block inactive, RGS4 pot inactive, MrgX1 ag 32*, MrgX1 antagonist inactive, MrgX1 ag reconf inactive, HEK293 Ca flux inactive, HEK293 Ca counter inactive and HEK293 Ca cntr2 inactive.
Screening CCCCC(=O)NC(=S)Nc1cccc(C(=O)O)c1 returned MrgX1 allo act inactive, RGS4 block inactive, RGS4 pot inactive, MrgX1 ag 32*, MrgX1 antagonist inactive, MrgX1 ag reconf inactive, HEK293 Ca flux inactive, HEK293 Ca counter inactive and HEK293 Ca cntr2 inactive.
Cc1ccc(Cn2nc(C)c(NC(=O)CCCn3nc(C)c([N+](=O)[O-])c3C)c2C)cc1 was read as MrgX1 allo act inactive, RGS4 block inactive, RGS4 pot inactive, MrgX1 ag inactive and MrgX1 antagonist inactive.
`COc1ccc2c(c1)CCCN2C(N)=Nc1ccc(Cl)cc1` gave MrgX1 allo act inactive, RGS4 block inactive, RGS4 pot inactive, MrgX1 ag 33*, MrgX1 antagonist inactive, MrgX1 ag reconf inactive, HEK293 Ca flux inactive, HEK293 Ca counter inactive and HEK293 Ca cntr2 inactive.
`CCNC(=O)COC(=O)/C=C/c1ccccc1[N+](=O)[O-]` gave MrgX1 allo act inactive, RGS4 block inactive, RGS4 pot inactive, MrgX1 ag inactive and MrgX1 antagonist inactive.
For CCCCS(=O)(=O)/C=C\C1C2C=CC(C2)C1S(=O)(=O)CCCC (centres undefined) the results were MrgX1 allo act inactive, RGS4 block inactive, RGS4 pot inactive, MrgX1 ag inactive and MrgX1 antagonist inactive.
Cc1cc(C)nc(/N=C(\N)Nc2ccc(SC(F)F)cc2)n1 was read as MrgX1 allo act inactive, RGS4 block inactive, RGS4 pot inactive, MrgX1 ag 57*, MrgX1 antagonist inactive, MrgX1 ag reconf 444%*, HEK293 Ca flux inactive, HEK293 Ca counter inactive and HEK293 Ca cntr2 98*.
Screening CCn1c(-c2ccc(N(C)C)cc2)nc2ccccc21 returned MrgX1 allo act inactive, RGS4 block inactive, RGS4 pot inactive, MrgX1 ag 31*, MrgX1 antagonist inactive, MrgX1 ag reconf 87%*, HEK293 Ca flux inactive, HEK293 Ca counter inactive and HEK293 Ca cntr2 inactive.
`CCCc1[nH]n(-c2nc3ccccc3s2)c(=O)c1C=NCC1CCCO1` (centres undefined) gave MrgX1 allo act inactive, RGS4 block inactive, RGS4 pot inactive, MrgX1 ag 51*, MrgX1 antagonist inactive, MrgX1 ag reconf 187%*, HEK293 Ca flux inactive, HEK293 Ca counter inactive and HEK293 Ca cntr2 inactive.
COc1ccc(C(C)=O)cc1CSC(=N)N was read as MrgX1 allo act inactive, RGS4 block inactive, RGS4 pot inactive, MrgX1 ag 47*, MrgX1 antagonist inactive, MrgX1 ag reconf 240%*, HEK293 Ca flux inactive, HEK293 Ca counter inactive and HEK293 Ca cntr2 inactive.
For O=C(CNC(=O)c1ccncc1)Nc1ccc(F)c(F)c1 the results were MrgX1 allo act inactive, RGS4 block inactive, RGS4 pot inactive, MrgX1 ag inactive and MrgX1 antagonist inactive.
N=C(N)CCCOc1ccccc1-c1ccccc1 was read as MrgX1 allo act inactive, RGS4 block inactive, RGS4 pot inactive, MrgX1 ag 28*, MrgX1 antagonist inactive, MrgX1 ag reconf 81%*, HEK293 Ca flux inactive, HEK293 Ca counter inactive and HEK293 Ca cntr2 inactive.
For C=CCOC(=O)C1=C(C)OC(N)=C(C#N)C1c1ccccc1F (centres undefined) the results were MrgX1 allo act inactive, RGS4 block inactive, RGS4 pot inactive, MrgX1 ag 27*, MrgX1 antagonist inactive, MrgX1 ag reconf 173%*, HEK293 Ca flux inactive, HEK293 Ca counter inactive and HEK293 Ca cntr2 inactive.
NC(=Nc1ccc(Br)cc1)c1ccccc1 was read as MrgX1 allo act inactive, RGS4 block inactive, RGS4 pot inactive, MrgX1 ag 78*, MrgX1 antagonist inactive, MrgX1 ag reconf 289%*, HEK293 Ca flux inactive, HEK293 Ca counter inactive and HEK293 Ca cntr2 48*.
Screening CCOC(=O)[C@H]1[C@H]2COc3ccc(OC)cc3[C@@H]2N2C(=O)c3cc(OC)ccc3NC(=O)[C@@]12C returned MrgX1 allo act inactive, MrgX1 ag inactive and MrgX1 antagonist inactive.
Oc1c(C(c2ccccn2)N2CCCCC2)cc(Cl)c2cccnc12 (centres undefined) was read as MrgX1 allo act inactive, RGS4 block inactive, RGS4 pot inactive, MrgX1 ag 32*, MrgX1 antagonist inactive, MrgX1 ag reconf 97%*, HEK293 Ca flux inactive, HEK293 Ca counter inactive and HEK293 Ca cntr2 inactive.

High-throughput results as filed in PubChem.
